Consider nine compounds from paper PMC6148440 (Journal of Medicinal Chemistry, 2018).

Values joined by “and” are separate entries in the source; they are usually repeats but may differ in a detail not shown here. Equal values may be shown once.

The nature of data set [1]: Calculated LD50 on mice, extrapolated from zebrafish embryo LC50. The following applies: mouse.
The subject of data set [2] is bloodstream forms of T. brucei brucei. Briefly: In vitro antitrypanosomal activity, bloodstream forms. In kind it is cell-based, T. brucei brucei S427 (S16). The following applies: for IC50: Trypanosoma brucei, 72 h, read-out: IC50 parasite T. brucei; for SI T. brucei: selectivity index IC50(MRC-5)/IC50(parasite). The method, boiled down:
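Bloodstream forms were kept in HMI-9 with 10% hiFBS at 37 °C, 5% CO2. Parasites at 1 × 10^4/mL were exposed to increasing compound concentrations for 72 h under the same conditions. Proliferation was read by alamarBlue fluorescence (excitation 550, emission 590 nm), and IC50 was derived from this.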

The test system of data set [3] is P. falciparum. Briefly: In vitro antimalarial activity, [3H]-hypoxanthine incorporation. The class given is cell-based, P. falciparum (3D7 strain). Summed up:
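Infected erythrocytes were used at 1.5% final hematocrit and 0.6% parasitemia in RPMI 1640 with 10% AB human serum. Compounds were dissolved in DMSO and diluted in medium, with final DMSO ≤0.25%. After 48 h at 37 °C, 0.6 μCi [3H]-hypoxanthine was added per well for 18 h. Cells were harvested onto glass-fibre filters for scintillation counting. Uninfected-erythrocyte background was subtracted, and IC50 was taken as 50% growth inhibition.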

In data set [4] the test system is MRC-5 human nontumoral lung cell line. The following applies: read-out: IC50 MRC-5; MRC-5 control cell line, MTT, 72 h; cited from earlier work.
The subject of a further data set is L. major promastigotes. As to the kind of experiment: In vitro antileishmanial activity, promastigote drug susceptibility. The class given is cell-based, L. major (MHOM/IL/80/Friedlin). The following applies: for SI L. major: selectivity index IC50(MRC-5)/IC50(parasite). The method, boiled down:
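Promastigotes at 1 × 10^6/mL were cultured in modified RPMI-1640 with 10% hiFBS. They were exposed to increasing compound concentrations for 72 h at 28 °C. Proliferation was measured by MTT, with absorbance read at 540 nm.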

The nature of data set [5]: Acute toxicity assay on zebrafish embryos. In kind it is in vivo, zebrafish (Danio rerio), strain AB. To be noted: AB, zebrafish, in vivo. The method, boiled down: (§1)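 Embryos of strain AB were collected in E3 medium and sorted at 3 hpf, with 20 healthy embryos per condition. Medium was replaced by compound in 0.1% DMSO/E3, made from a 100 mM DMSO stock, at five log concentrations, either 0.01–100 μM or 0.1 μM–1 mM. Embryos were held at 28.5 °C from 3 to 96 hpf, and coagulated eggs were removed at 24 h. LC50 came from a sigmoidal fit of mortality. Controls were 0.1% DMSO in triplicate (repeat if mortality >20%) and DEAB at 0.1 μM–1 mM.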

The test system of a further data set is zebrafish embryos. Briefly: Acute toxicity assay on zebrafish embryos. The class given is in vivo, zebrafish (Danio rerio), strain AB. The following applies: zebrafish embryos, 96 hpf; mortality score >20% assumed as the effect. The method, boiled down: as §1
The test system of data set [6] is HT-29, MCF-7, and HeLa cancer cells. The following applies: cited from earlier work.
The test system of data set [7] is P. falciparum. The following applies: read-out: concentration inhibiting 50% growth of P. falciparum; cited from earlier work.

For `CC(=O)N[C@@H]1[C@@H](O)[C@H](O)[C@@H](CO)O[C@H]1n1cc(CNc2cc3c4c(ccc5c4c2C(=O)N(CCCN(C)C)C5=O)C(=O)N(CCCN(C)C)C3=O)nn1` [Compound 2, β-glcNAc-NDI], the 50% lethal dose (LD50) in [1] is > 630 µmol/kg and > 607 mg/kg.
Same read-out and setting: for `C[C@H]1O[C@@H](n2cc(CNc3cc4c5c(ccc6c5c3C(=O)N(CCCN(C)C)C6=O)C(=O)N(CCCN(C)C)C4=O)nn2)[C@H](O)[C@@H](O)[C@@H]1O` [Compound 3, β-6dglc-NDI] the value was 170 µmol/kg and 154 mg/kg.
As for `CN(C)CCCN1C(=O)c2ccc3c4c(c(NCc5cn([C@@H]6O[C@H](CO)[C@@H](OC7O[C@H](CO)[C@@H](O)[C@H](O)[C@H]7O)[C@H](O)[C@H]6O)nn5)cc(c24)C1=O)C(=O)N(CCCN(C)C)C3=O.O=C(O)C(F)(F)F.O=C(O)C(F)(F)F` (stereo partly drawn) [Compound 4, β-malt-NDI], the IC50 was 99 ± 10 nM in [2]; 2040 ± 50 nM in data set [4]; 921 ± 51 nM in the data set on L. major promastigotes (Leishmania major, 72 h, read-out: IC50 parasite L. major). For the same compound, in data set [2], the “SI T. brucei” value was determined as 20.6. The “SI P. falciparum” value in the data set on P. falciparum [3] (selectivity index IC50(MRC-5)/IC50(parasite)) is reported as 5.5. Further, in [1], the median lethal dose (LD50) is 190 µmol/kg and 206 mg/kg. Further, the “SI L. major” value with L. major promastigotes is recorded as 2.2. This compound also displayed an LC50 at 96 hpf in data set [5] of 190000 nM. The NOEC in the data set on zebrafish embryos came out at 100 µM.
As to `CN(C)CCCN1C(=O)c2ccc3c4c(c(NCc5cn(CCO[C@H]6O[C@H](CO)[C@@H](O)[C@H](O)[C@@H]6O)nn5)cc(c24)C1=O)C(=O)N(CCCN(C)C)C3=O` [Compound 5, α-manC2-NDI], the LD50 in [1] is > 630 µmol/kg and > 609 mg/kg.
Regarding `CN(C)CCCN1C(=O)c2ccc3c4c(c(NCc5cn(CCO[C@@H]6O[C@H](CO)[C@@H](O)[C@H](O)[C@H]6O)nn5)cc(c24)C1=O)C(=O)N(CCCN(C)C)C3=O` [Compound 6, β-glcC2-NDI], in data set [2], the IC50 was 17 ± 9 nM and the “SI T. brucei” value worked out at 41.8. Also, the “fold more active than compound 1, antitumor activity” value in [6] is “approximately 10 fold”. Also, the “fold more active than compound 1 against P. falciparum” value with P. falciparum [3] came out at 5 fold. Moreover, the LD50 in data set [1] was > 630 µmol/kg and > 609 mg/kg. For the same compound, the “SI L. major” value with L. major promastigotes is reported as 1.3.
In the case of `CCCNc1cc2c3c(ccc4c3c1C(=O)N(CCCN(C)C)C4=O)C(=O)N(CCCN(C)C)C2=O` [Compound 7, NDI-prop], in data set [2], the IC50 worked out at 9 ± 1 nM and the “SI T. brucei” value was 40.0. Also, the median lethal dose (LD50) in data set [1] was 330 µmol/kg and 178 mg/kg. Moreover, the “SI L. major” value with L. major promastigotes is listed as 10.6.
Turning to `C[n+]1ccc(-c2c3nc(c(-c4cc[n+](C)cc4)c4ccc([nH]4)c(-c4cc[n+](C)cc4)c4nc(c(-c5cc[n+](C)cc5)c5ccc2[nH]5)C=C4)C=C3)cc1` [TMPyP4, reference compound], the IC50 is 5000 nM in the data set on P. falciparum [7] and above 25000 nM in [4].
Consider `Cc1ccc(C(=O)Nc2ccc(S(=O)(=O)O)c3cc(S(=O)(=O)O)cc(S(=O)(=O)O)c23)cc1NC(=O)c1cccc(NC(=O)Nc2cccc(C(=O)Nc3cc(C(=O)Nc4ccc(S(=O)(=O)O)c5cc(S(=O)(=O)O)cc(S(=O)(=O)O)c45)ccc3C)c2)c1` [suramin, reference compound], for which the IC50 in data set [2] amounted to 38 ± 3 nM.
With `Cc1oc2nc1-c1nc(co1)-c1nc(co1)-c1nc(co1)-c1nc(co1)-c1nc(co1)C1=NC(CS1)c1nc-2c(C)o1` (centres unmarked) [telomestatin], the IC50 with P. falciparum [7] was 35000 nM.

For orientation: LD50 means the dose at which mortality reaches 50%. Usually LC50 stands for the concentration that kills 50% of the test population. A high value points to lower toxicity.
